Test results as given in ChEMBL document CHEMBL1821600, “Synthesis and antiviral evaluation of α-L-2'-deoxythreofuranosyl nucleosides” (Eur J Med Chem, 2011).
pIC50: −log10 of the molar value. Calls of active or inactive are those of the source. The calls are words filed in the database; no cut-off is given here.

How the values were obtained:
Vero = experiment: Cytotoxicity against african green monkey Vero cells at 100 ug/ml; assay type: cell-based; settings: chlorocebus sabaeus
MDCK = experiment: Cytotoxicity against MDCK cells at 100 ug/ml; assay type: cell-based, Canis lupus familiaris; settings: dog
Vaccinia virus = experiment: Antiviral activity against Vaccinia virus infected in HEL cells assessed as inhibition of virus-induced cytopathicity upto 200 uM administered after 1 hr virus adsorption period; assay type: functional, organism-based; settings: Orthopoxvirus vaccinia
CCRF-CEM = experiment: Cytotoxicity against human CEM cells at 100 ug/ml; assay type: cell-based
[1] = tested on: Mammalian orthoreovirus 1; experiment: Antiviral activity against Reovirus 1 infected in Vero cells assessed as inhibition of virus-induced cytopathicity upto 200 uM administered after 1 hr virus adsorption period; assay type: functional, organism-based
Method in brief: (§1)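 Confluent cell monolayers (HEL for HSV-1 and HSV-2; Vero for parainfluenza-3, reovirus-1, Sindbis and Punta Toro; HeLa for Coxsackie B4 and RSV) in 96-well plates were inoculated with 100 CCID50 of virus. After 1 h adsorption, unbound virus was removed. Cells were then kept with compound at 200, 40, 8… μM. Cytopathicity was scored once untreated infected controls reached full CPE.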

[2] = tested on: Human immunodeficiency virus 2; experiment: Antiviral activity against Human immunodeficiency virus type 2 ROD infected in human CEM cells assessed as inhibition of virus-induced giant cell formation after 4 days by microscopic method; assay type: functional, organism-based; settings: Human immunodeficiency virus 2, ISOLATE ROD, CCRF-CEM, 96 h
Method in brief: (§2)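 CEM cells (~3×10^5 cells/cm³) were infected with 100 CCID50/mL of HIV-1(IIIB) or HIV-2(ROD) and seeded into wells containing serial compound dilutions. After 4 days at 37 °C, giant (syncytium) cell formation was scored microscopically.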

[3] = tested on: Vesicular stomatitis virus; experiment: Antiviral activity against Vesicular stomatitis virus infected in HEL cells assessed as inhibition of virus-induced cytopathicity upto 200 uM administered after 1 hr virus adsorption period; assay type: functional, organism-based
Coxsackievirus B4 = experiment: Antiviral activity against Coxsackievirus B4 infected in HeLa cells assessed as inhibition of virus-induced cytopathicity upto 200 uM administered after 1 hr virus adsorption period; assay type: functional, organism-based; method in brief: as §1
[4] = tested on: Human immunodeficiency virus 1; experiment: Antiviral activity against Human immunodeficiency virus 1 3B infected in human CEM cells assessed as inhibition of virus-induced giant cell formation after 4 days by microscopic method; assay type: functional, organism-based; settings: CCRF-CEM, 96 h; method in brief: as §2
Punta Toro virus = experiment: Antiviral activity against Punta Toro virus infected in Vero cells assessed as inhibition of virus-induced cytopathicity upto 200 uM administered after 1 hr virus adsorption period; assay type: functional, organism-based; method in brief: as §1
Influenza A virus [5] = experiment: Antiviral activity against Influenza A virus H3N2 infected in MDCK cells assessed as inhibition of virus-induced cytopathicity upto 200 uM administered after 1 hr virus adsorption period; assay type: functional, organism-based
Human betaherpesvirus 5 = experiment: Antiviral activity against Human cytomegalovirus infected in human HEL cells assessed as inhibition of virus-induced cytopathicity upto 200 uM administered after 1 hr virus adsorption period; assay type: functional, organism-based
Human respirovirus 3 = experiment: Antiviral activity against Parainfluenza virus 3 infected in Vero cells assessed as inhibition of virus-induced cytopathicity upto 200 uM administered after 1 hr virus adsorption period; assay type: functional, organism-based; method in brief: as §1
Feline coronavirus = experiment: Antiviral activity against Feline coronavirus infected in CRFK cells assessed as inhibition of virus-induced cytopathicity upto 200 uM administered after 1 hr virus adsorption period; assay type: functional, organism-based
[6] = tested on: Respiratory syncytial virus; experiment: Antiviral activity against Respiratory syncytial virus infected in HeLa cells assessed as inhibition of virus-induced cytopathicity upto 200 uM administered after 1 hr virus adsorption period; assay type: functional, organism-based; method in brief: as §1
HeLa = experiment: Cytotoxicity against human HeLa cells at 100 ug/ml; assay type: cell-based
Sindbis virus = experiment: Antiviral activity against Sindbis virus infected in Vero cells assessed as inhibition of virus-induced cytopathicity upto 200 uM administered after 1 hr virus adsorption period; assay type: functional, organism-based; method in brief: as §1
[7] = Cytotoxicity against CRFK cells at 100 ug/ml; assay type: cell-based, Felis catus; settings: cat
Human alphaherpesvirus 3 = experiment: Antiviral activity against Varicella Zoster Virus infected in human HEL cells assessed as inhibition of virus-induced cytopathicity upto 200 uM administered after 1 hr virus adsorption period; assay type: functional, organism-based
Human alphaherpesvirus 2 = experiment: Antiviral activity against Herpes simplex virus type 2 infected in HEL cells assessed as inhibition of virus-induced cytopathicity upto 200 uM administered after 1 hr virus adsorption period; assay type: functional, organism-based; method in brief: as §1
Influenza A virus [8] = experiment: Antiviral activity against influenza A virus H1N1 infected in MDCK cells assessed as inhibition of virus-induced cytopathicity upto 200 uM administered after 1 hr virus adsorption period; assay type: functional, organism-based
Influenza B virus = experiment: Antiviral activity against influenza B virus infected in MDCK cells assessed as inhibition of virus-induced cytopathicity upto 200 uM administered after 1 hr virus adsorption period; assay type: functional, organism-based
HEL = experiment: Cytotoxicity against human HEL cells at 100 ug/ml; assay type: cell-based
Human alphaherpesvirus 1 = experiment: Antiviral activity against Herpes simplex virus type 1 infected in HEL cells assessed as inhibition of virus-induced cytopathicity upto 200 uM administered after 1 hr virus adsorption period; assay type: functional, organism-based; method in brief: as §1
[9] = target: Thymidine kinase, cytosolic (Homo sapiens, UniProt P04183); experiment: Inhibition of human recombinant cytosolic TK1 assessed as inhibition of [methyl-3H]dThd phosphorylation after 30 mins by scintillation counting
Method in brief: (§3)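 Recombinant enzyme (TK-1, TK-2, HSV-1 TK, VZV TK or Drosophila dNK) was used in 50 mM Tris/HCl pH 8.0 with 2.5 mM MgCl2, 10 mM DTT, 0.5 mM CHAPS, 3 mg/mL BSA, 2.5 mM ATP and 1 µM [methyl-3H]dThd. Compound was added as 5-fold dilutions, and reactions ran 30 min at 37 °C, still linear. Mixtures were spotted on DE-81 disks, washed in ammonium formate, water and ethanol, then scintillation counted. IC50 was determined.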

Deoxynucleoside kinase = target: T1, Deoxynucleoside kinase (Drosophila melanogaster, UniProt Q9XZT6); experiment: Inhibition of Drosophila melanogaster deoxynucleoside kinase assessed as inhibition of [methyl-3H]dThd phosphorylation after 30 mins by scintillation counting; method in brief: as §3
T1 sequence (Q9XZT6 whole entry): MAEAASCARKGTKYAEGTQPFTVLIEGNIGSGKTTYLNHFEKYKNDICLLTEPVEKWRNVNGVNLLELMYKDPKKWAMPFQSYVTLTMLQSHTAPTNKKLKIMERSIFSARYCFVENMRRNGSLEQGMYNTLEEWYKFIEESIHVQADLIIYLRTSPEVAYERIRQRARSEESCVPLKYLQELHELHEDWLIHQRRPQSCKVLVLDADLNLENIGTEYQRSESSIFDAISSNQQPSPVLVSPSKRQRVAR

[10] = Inhibition of Herpes simplex virus type 1 thymidine kinase assessed as inhibition of [methyl-3H]dThd phosphorylation after 30 mins by scintillation counting; design: species or system Human alphaherpesvirus 1; method in brief: as §3
[11] = Inhibition of varicella zoster virus thymidine kinase assessed as inhibition of [methyl-3H]dThd phosphorylation after 30 mins by scintillation counting; design: species or system Human alphaherpesvirus 3; method in brief: as §3
[12] = target: T2, Thymidine kinase 2, mitochondrial (Homo sapiens, UniProt O00142); experiment: Inhibition of human mitochondrial TK2 assessed as inhibition of [methyl-3H]dThd phosphorylation after 30 mins by scintillation counting; method in brief: as §3
T2 sequence (O00142 whole entry): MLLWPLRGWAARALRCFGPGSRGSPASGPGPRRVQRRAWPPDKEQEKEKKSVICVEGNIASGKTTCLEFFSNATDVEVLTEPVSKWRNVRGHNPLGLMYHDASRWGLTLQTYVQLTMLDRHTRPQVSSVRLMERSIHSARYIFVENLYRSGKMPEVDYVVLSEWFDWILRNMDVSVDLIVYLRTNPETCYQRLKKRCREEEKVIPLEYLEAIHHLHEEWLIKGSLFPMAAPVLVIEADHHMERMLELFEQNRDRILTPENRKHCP

Thymidine kinase, cytosolic, sequence (P04183 whole entry): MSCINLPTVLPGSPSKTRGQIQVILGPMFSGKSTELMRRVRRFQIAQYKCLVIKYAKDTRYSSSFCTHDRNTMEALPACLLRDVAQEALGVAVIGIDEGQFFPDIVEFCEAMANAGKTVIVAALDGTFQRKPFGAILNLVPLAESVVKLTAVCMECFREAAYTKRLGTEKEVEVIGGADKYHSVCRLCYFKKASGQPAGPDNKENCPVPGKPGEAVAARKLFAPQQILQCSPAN

| Structure (SMILES) | Activity (Vero) | Activity (MDCK) | inhibition (Vaccinia virus) | Activity (CCRF-CEM) | inhibition [1] | EC50 [2] | inhibition [3] | inhibition (Coxsackievirus B4) | EC50 [4] | inhibition (Punta Toro virus) | inhibition (Influenza A virus [5]) | inhibition (Human betaherpesvirus 5) | inhibition (Human respirovirus 3) | inhibition (Feline coronavirus) | inhibition [6] | Activity (HeLa) | inhibition (Sindbis virus) | Activity [7] | inhibition (Human alphaherpesvirus 3) | inhibition (Human alphaherpesvirus 2) | other results |
| --- | --- | --- | --- | --- | --- | --- | --- | --- | --- | --- | --- | --- | --- | --- | --- | --- | --- | --- | --- | --- | --- |
| CC(=O)Nc1ccn([C@H]2C[C@@H](O)CO2)c(=O)n1 | Non-toxic | Non-toxic | inactive | Non-toxic | inactive | > 100 µg/mL | inactive | inactive | > 100 µg/mL | inactive | inactive | inactive | inactive | inactive | inactive | Non-toxic | inactive | Non-toxic | inactive | inactive | inhibition (Influenza A virus [8]): inactive; inhibition (Influenza B virus): inactive; Activity (HEL): Non-toxic; inhibition (Human alphaherpesvirus 1): inactive |
| Nc1ccn([C@H]2C[C@@H](O)CO2)c(=O)n1 | Non-toxic | Non-toxic | inactive | Non-toxic | inactive | > 100 µg/mL | inactive | inactive | > 100 µg/mL | inactive | inactive | inactive | inactive | inactive | inactive | Non-toxic | inactive | Non-toxic | inactive | inactive | pIC50 [9]: 2.99; pIC50 (Deoxynucleoside kinase): < 2.99; IC50 [10]: > 200 µg/mL; IC50 [11]: > 200 µg/mL; inhibition (Influenza A virus [8]): inactive; inhibition (Influenza B virus): inactive; pIC50 [12]: < 2.99; Activity (HEL): Non-toxic; inhibition (Human alphaherpesvirus 1): inactive |
| O=c1ccn([C@H]2C[C@@H](O)CO2)c(=O)[nH]1 | Non-toxic | Non-toxic | inactive | Non-toxic | inactive | > 100 µg/mL | inactive | inactive | > 100 µg/mL | inactive | inactive | inactive | inactive | inactive | inactive | Non-toxic | inactive | Non-toxic | inactive | inactive | pIC50 (Deoxynucleoside kinase): < 3.00; IC50 [10]: > 200 µg/mL; IC50 [11]: > 200 µg/mL; inhibition (Influenza A virus [8]): inactive; inhibition (Influenza B virus): inactive; pIC50 [12]: 3.52; Activity (HEL): Non-toxic; inhibition (Human alphaherpesvirus 1): inactive |
| Nc1ncnc2c1ncn2[C@H]1C[C@@H](O)CO1 | Non-toxic | Non-toxic | inactive | Non-toxic | inactive | > 100 µg/mL | inactive | inactive | > 100 µg/mL | inactive | inactive | inactive | inactive | inactive | inactive | Non-toxic | inactive | Non-toxic | inactive | inactive | pIC50 [9]: < 3.04; pIC50 (Deoxynucleoside kinase): < 3.04; IC50 [10]: > 200 µg/mL; IC50 [11]: > 200 µg/mL; inhibition (Influenza A virus [8]): inactive; inhibition (Influenza B virus): inactive; pIC50 [12]: < 3.04; Activity (HEL): Non-toxic; inhibition (Human alphaherpesvirus 1): inactive |
